The structures appear in SMILES notation. The source made the active and inactive calls. The rule behind the calls is not given here.

Series [1] relates to 4T1. Description: Antitumor activity against mouse 4T1 cells xenografted with BALB/c mouse assessed as decrease in tumor weight at 5.7 mg/kg,iv administrated once per week for 4 weeks. The format is functional, organism-based. A digest of the protocol:
(§1)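 4T1 cells injected into mammary fat pads of BALB/c mice. Dosing iv once per week for 4 weeks, saline vehicle; single-agent arms were given alone or with the peptide component (5b or 6). Endpoints were body weight, tumour volume, tumour weight, lung metastatic nodule count and lung metastasis score. Mean ± SEM, n = 10; ANOVA and Student's t test.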

A short description of series [2]: Tmax in mouse plasma implanted with mouse 4T1 cells at 5.7 mg/kg,iv measured upto 72 hrs. The format is ADME, organism-based.
Series [3] has as its system 4T1. Description: Antitumor activity against mouse 4T1 cells xenografted with BALB/c mouse assessed as decrease in lung metastasis at 5.7 mg/kg,iv administrated once per week for 4 weeks. The format is functional, organism-based. In a few lines: as §1
The test system of series [4] is 4T1. Description: Antitumor activity against mouse 4T1 cells implanted in BALB/c mouse assessed as decrease in neutrophil in peripheral blood at 11.4 mg/kg,iv administrated qd for 2 days by blood smear staining microscopic analysis. It counts as functional, organism-based. The settings on record: time 2.0 day. A digest of the protocol:
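On day 19 after 4T1 implantation, mice were randomized into five groups and given iv vehicle or test article, plus ip C12-iE-DAP (50 μg/mouse) and MDP (100 μg/mouse), once daily for 2 days. Mice were killed 6 h later. Peripheral blood neutrophils/leukocytes were counted on stained blood smears at 1000×.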

The subject of series [5] is 4T1. Description: Antitumor activity against mouse 4T1 cells implanted in BALB/c mouse assessed as decrease in lung metastasis at 5.7 mg/kg,iv administrated once per week for 4 weeks by H and E staining based assay. The format is functional, organism-based. A digest of the protocol:
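BALB/c mice bearing orthotopic mammary fat pad 4T1 tumors, dosed iv weekly for 4 weeks with saline vehicle as control. Lung sections stained with hematoxylin and eosin and examined by light microscopy at 40× for metastasis, inflammatory infiltration and alveolar wall thickening.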

The test system of series [6] is 4T1. Description: Antitumor activity against mouse 4T1 cells implanted in BALB/c mouse assessed as decrease in serum TIMP-1 level at 5.7 mg/kg,iv administrated once per week for 4 weeks by ELISA. The format is functional, organism-based. On the technique in general: In an ELISA, binding on a coated surface is turned into a signal by an enzyme label.
A short description of series [7]: Tmax in Beagle dog at 2 mg/kg,iv measured upto 24 hrs. It counts as ADME, organism-based, Canis lupus familiaris. The following applies: in vivo.
Series [8] in a line: Prodrug conversion in mouse tumor implanted with mouse 4T1 cells assessed as MRT of docetaxel at 4 mg/kg,iv measured upto 72 hrs. The settings on record: in vivo. The format is ADME, organism-based, Neoplasm.
A short description of series [9]: Half life in male rat at 8 mg/kg,iv measured upto 24 hrs. It counts as ADME, organism-based. The settings on record: in vivo.
Series [10] can be described thus: MRT (0 to infinity) in male rat at 2 mg/kg,iv measured upto 24 hrs. It counts as ADME, organism-based. The settings on record: in vivo.
The subject of series [11] is 4T1. Description: Antitumor activity against mouse 4T1 cells implanted in BALB/c mouse assessed as decrease in serum IL-6 level at 10 mg/kg,iv administrated once per week for 4 weeks by ELISA. The format is functional, organism-based. In a few lines:
(§2)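 4T1 fat-pad model in BALB/c mice, iv 5–20 mg/kg once weekly for 4 weeks, with vehicle and naive groups; serum MMP9, TIMP-1, IL-6 and S100A9 measured by mouse ELISA kits.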

Series [12] has as its system 4T1. Description: Antitumor activity against mouse 4T1 cells implanted in BALB/c mouse assessed as decrease in serum MMP9 level at 20 mg/kg,iv administrated once per week for 4 weeks by ELISA. The format is functional, organism-based. A digest of the protocol:
as §2

A short description of series [13]: Tmax in mouse plasma implanted with mouse 4T1 cells at 10 mg/kg,iv measured upto 72 hrs. The format is ADME, organism-based.
Series [14] is described as follows: Clearance in rat at 8 mg/kg,iv measured upto 24 hrs. It counts as ADME, organism-based. The following applies: in vivo. In a few lines: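 Rats were given a single iv injection at 2, 4 or 8 mg/kg. Plasma parent drug and released docetaxel were followed over time. Cmax, Tmax, AUC, MRT, t1/2, CL and Vss were reported for males, females and all animals combined.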

The nature of series [15]: Toxicity in Beagle dog assessed as decrease in blood pressure at 1 to 4 mg/kg,iv measured after 1 to 4 hrs. It counts as organism-based, Canis lupus familiaris. The settings on record: in vivo, dose lower 1 mg/kg, time lower 1 hrs, dose upper 4 mg/kg, time upper 4 hrs.
A short description of series [16]: AUC (0-t) in female Beagle dog at 4 mg/kg,iv measured upto 24 hrs. The format is ADME, organism-based, Canis lupus familiaris. Details: dose 4 mg/kg, time < 24 hrs, route iv. The following applies: in vivo. In a few lines: (§3)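 Single iv dose: rats 2, 4 or 8 mg/kg by intravenous injection; Beagle dogs 1, 2 or 4 mg/kg by intravenous infusion. Plasma concentration–time data were analysed by sex and pooled. Reported parameters: Cmax, Tmax, AUC0−t, AUC0−∞, MRT0−∞, t1/2, CL, Vss, given as mean ± SD.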

Series [17] is described as follows: Toxicity in Beagle dog assessed as effect on respiratory intensity at 1 to 4 mg/kg,iv. It counts as organism-based, Canis lupus familiaris. The following applies: in vivo, dose 1-4 mg/kg.
Series [18] in a line: Toxicity in male Sprague-Dawley rat assessed as testicular atrophy at 2 to 8 mg/kg,iv measured upto 24 hrs. The settings on record: in vivo, dose 2-8 mg/kg. The format is organism-based.
A short description of series [19]: MRT (0 to infinity) in male Beagle dog at 4 mg/kg,iv measured upto 24 hrs. The format is ADME, organism-based, Canis lupus familiaris. The following applies: in vivo.
A short description of series [20]: Volume of distribution at steady state in male rat at 4 mg/kg,iv measured upto 24 hrs. It counts as ADME, organism-based. The settings on record: in vivo, read-out: Vdss.
A short description of series [21]: AUC (0-infinity) in Beagle dog at 1 mg/kg,iv measured upto 24 hrs. It counts as ADME, organism-based, Canis lupus familiaris. Details: dose 1 mg/kg, time < 24 hrs, route iv. The settings on record: in vivo. A digest of the protocol:
as §3

A short description of series [22]: MRT (0 to infinity) in Beagle dog at 2 mg/kg,iv measured upto 24 hrs. The settings on record: in vivo. The format is ADME, organism-based, Canis lupus familiaris.
Series [23] can be described thus: Half life in rat at 8 mg/kg,iv measured upto 24 hrs. The following applies: in vivo. It counts as ADME, organism-based.
Series [24] relates to 4T1. Description: Antitumor activity against mouse 4T1 cells xenografted with BALB/c mouse assessed as decrease in tumor volume at 10 mg/kg,iv administrated once per week for 4 weeks. The format is functional, organism-based. A digest of the protocol: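 4T1 cells injected into the mammary fat pad of BALB/c mice; iv saline vehicle or 5, 10 or 20 mg/kg once weekly for 4 weeks; body weight, tumour volume, tumour weight, lung metastatic nodule count and metastasis score recorded; n = 10, mean ± SEM, ANOVA and Student's t test.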

The nature of series [25]: Volume of distribution at steady state in female rat at 2 mg/kg,iv measured upto 24 hrs. The format is ADME, organism-based. The settings on record: in vivo, read-out: Vdss.
The test system of series [26] is 4T1. Description: Antitumor activity against mouse 4T1 cells implanted in BALB/c mouse assessed as decrease in tumor MMP9 expression level at 5 to 20 mg/kg,iv administrated once per week for 4 weeks by western blot assay. It counts as functional, organism-based. The following applies: dose 5-20 mg/kg. A digest of the protocol:
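4T1 fat-pad model in BALB/c mice, iv once weekly for 4 weeks; MMP9, MMP2 and NOD1 in spleen, lung and tumour by western blot, β-actin loading control; bands averaged over five mice per group, representative of two independent experiments.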
A general note: Immunoblotting shows a protein as a band on a membrane.

Series [27] can be described thus: AUC (0-t) in female rat at 8 mg/kg,iv measured upto 24 hrs. It counts as ADME, organism-based. The settings on record: in vivo. Details: dose 8 mg/kg, time < 24 hrs, route iv. A digest of the protocol: as §3
The target in the next series is Cytochrome P450 1A (Homo sapiens, UniProt P04798+P05177). Description: Inhibition of CYP1A in human liver microsomes using probe substrate at 0.1 to 100 uM in presence of NADPH. The settings on record: dose 0.1-100 µM. The format is ADME, Microsome. A general note: Liver microsomes are vesicles of endoplasmic reticulum, rich in cytochrome P450 enzymes.
Series [28] can be described thus: Half life in female rat at 8 mg/kg,iv measured upto 24 hrs. The format is ADME, organism-based. The following applies: in vivo.
Series [29] can be described thus: AUC (0-infinity) in female rat at 8 mg/kg,iv measured upto 24 hrs. The format is ADME, organism-based. Details: dose 8 mg/kg, time < 24 hrs, route iv. The following applies: in vivo. In a few lines: as §3
A short description of series [30]: Volume of distribution at steady state in rat at 2 mg/kg,iv measured upto 24 hrs. The format is ADME, organism-based. The following applies: in vivo, read-out: Vdss.
The nature of series [31]: Half life in rat at 4 mg/kg,iv measured upto 24 hrs. It counts as ADME, organism-based. The following applies: in vivo.
The nature of series [32]: Toxicity in BALB/c mouse xenografted with human A549/Taxol cells assessed as side effects at 10 mg/kg,iv administrated once per week for 3 weeks. The following applies: in vivo, 504 h. The format is organism-based, A549/TR.

Take `CC(=O)O[C@@]12CO[C@@H]1C[C@H](O)[C@@]1(C)C(=O)[C@H](O)C3=C(C)[C@@H](OC(=O)[C@H](O)[C@@H](NC(=O)OC(C)(C)C)c4ccccc4)C[C@@](O)([C@@H](OC(=O)c4ccccc4)[C@H]21)C3(C)C` [DOCETAXEL ANHYDROUS]: the result in the series with 4T1 [1], with 4T1 [3], with 4T1 [4], with 4T1 [5] and in the series with 4T1 [6] was Active. Further, the Tmax (usually the time from dosing to the highest level) in series [2] turned out to be 1.8 min.
For `CC(=O)O[C@@]12CO[C@@H]1C[C@H](O)[C@@]1(C)C(=O)[C@H](O)C3=C(C)[C@@H](OC(=O)[C@H](OC(=O)CCC(=O)NCCCC[C@H](NC(=O)CC[C@@H](NC(=O)[C@H](C)NC(=O)/C=C/c4ccc(F)cc4Cl)C(N)=O)C(=O)O)[C@@H](NC(=O)OC(C)(C)C)c4ccccc4)C[C@@](O)([C@@H](OC(=O)c4ccccc4)[C@H]21)C3(C)C`, the time of peak concentration (Tmax) in [7] turned out to be 30 min; in series [13], 1.8 min. Moreover, the MRT – broadly, the average time that molecules of a dose stay in the body – in [8] is 87.4 h. The half-life – broadly, how long it takes for the measured level to halve – in series [9] was 21.4 min; in [23] it was 18.3 min; in series [28] it was 15.2 min; in series [31], 10.6 min. The MRT inf (in general, the average time that molecules of a dose stay in the body) is 13.9 min in series [10], 16.5 min in series [19] and 14.2 min in [22]. Besides, the outcome in the series on 4T1 [11], with 4T1 [12] and in the series on 4T1 [24] was Active. Besides, the clearance (in general, the volume of plasma or blood freed of the substance per unit of time) in series [14] is 2.97 mL/min/kg. Further, the Activity result in series [15] was “Non-Toxic”; in [17], “Non-Toxic”; in series [18] it was “Toxic”; in [32] it was “Non-Toxic”. For the same molecule, the AUC(0-t) (in general, exposure summed from dosing to a finite time, without extrapolation to infinity) at 24 h was determined as 20300 ng·h/mL in [16] and 39300 ng·h/mL in series [27]. Besides, the figures for the Vd in [20], in series [25] and in series [30] were 0.073 L/kg, 0.067 L/kg and 0.071 L/kg, respectively. The AUC(0-inf) (in general, total exposure, with the tail of the curve extrapolated) in series [21] was found to be 1640 ng·h/mL; in [29], 39400 ng·h/mL. The result in the series on 4T1 [26] was inactive. At Cytochrome P450 1A, the “inhibition (INH)” value was “Not Active”.

The record behind these values is ChEMBL document CHEMBL5252546, “Salutaxel, a Conjugate of Docetaxel and a Muramyl Dipeptide (MDP) Analogue, Acts as Multifunctional Prodrug That Inhibits Tumor Growth and Metastasis” (J Med Chem, 2018).
